Measured values: ChEMBL document CHEMBL1156595, “Studies on the antifungal properties of N-thiolated beta-lactams” (2008)
≈ marks a conversion by molar mass, not a printed value. One block for each compound: values may come before it. Calls of active or inactive are those of the source. No cut-off for these calls is given here.

Tests used:
[1] = test system: Candida albicans; experiment: Antifungal activity against Candida albicans ATCC 2091 by […]; type: functional
Outline: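 Tube broth dilution in yeast nitrogen broth. Lactam was added from a 1 mg/mL DMSO stock and serially diluted down to 0.125 ug/mL in broth. Each tube was inoculated with 1 uL of a 10^6 CFU/mL fungal suspension in sterile NaCl and incubated 24 or 48 h at 26°C or 37°C, depending on strain. Growth was read by optical density. MIC is the lowest concentration inhibiting all growth, averaged over triplicates.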

[2] = test system: Aspergillus niger; experiment: Antifungal activity against Aspergillus niger in potato dextrose agar by agar dilution method; type: functional
Outline: (§1)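 Agar dilution MIC, run per NCCLS guidance. Medium was potato dextrose agar for A. niger and YM agar for S. cerevisiae.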

[3] = test system: Nakaseomyces glabratus; experiment: Antifungal activity against Candida glabrata ATCC 15126 after 48 hrs by NCCLS M27-A2 method; type: functional; conditions: ATCC 15126, 48 h
Outline: (§2)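 Broth dilution in yeast nitrogen broth. Lactam from a 1 mg/mL DMSO stock was serially diluted down to 0.125 ug/mL. Each tube got 1 uL of a 10^6 CFU/mL inoculum in sterile NaCl. Incubation was 24 or 48 h at 26°C or 37°C depending on strain. Growth was read by optical density. MIC was the lowest concentration inhibiting all growth, averaged over triplicates.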

[4] = test system: Kluyveromyces marxianus; experiment: Antifungal activity against Candida kefyr ATCC 20409 after 48 hrs by NCCLS M27-A2 method; type: functional; conditions: ATCC 20409, 48 h; outline: as §2
[5] = test system: Cyberlindnera jadinii; experiment: Antifungal activity against Candida utilis ATCC 29950 after 24 hrs by NCCLS M27-A2 method; type: functional; conditions: Williopsis jadinii, ATCC 29950, 24 h; outline: as §2
[6] = test system: Candida albicans; experiment: Antifungal activity against Candida albicans ATCC 2091 assessed as degradation of intracellular membrane at <5 ug/ml after 4 hrs by transmission electron microscopy; type: functional, organism-based
[7] = test system: Kluyveromyces marxianus; experiment: Antifungal activity against Candida kefyr ATCC 20409 after 24 hrs by NCCLS M27-A2 method; type: functional; conditions: ATCC 20409, 24 h; outline: as §2
[8] = test system: Cyberlindnera jadinii; experiment: Antifungal activity against Candida utilis ATCC 29950 after 48 hrs by NCCLS M27-A2 method; type: functional; conditions: Williopsis jadinii, ATCC 29950, 48 h; outline: as §2
[9] = test system: Nakaseomyces glabratus; experiment: Antifungal activity against Candida glabrata ATCC 15126 after 24 hrs by NCCLS M27-A2 method; type: functional; conditions: ATCC 15126, 24 h; outline: as §2
[10] = test system: Clavispora lusitaniae; experiment: Antifungal activity against Candida lusitaniae ATCC 34449 assessed as growth inhibition zone at 50 ug after 24 by Kirby-Bauer agar diffusion assay; type: functional; conditions: read-out: IZ
Outline: (§3)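 Disk diffusion on yeast nitrogen base agar, swabbed with a McFarland 0.5 suspension in saline. 6 mm cellulose disks carried 10 µL of a 5 mg/mL CH2Cl2 stock (50 ug per disk), air-dried, three disks per plate. Plates were sealed and incubated 24 h at 37°C. Cleared inhibition zones were measured and averaged over triplicates.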

[11] = test system: Candida tropicalis; experiment: Antifungal activity against Candida tropicalis clinical isolate after 48 hrs by NCCLS M27-A2 method; type: functional; outline: as §2
[12] = test system: Candida tropicalis; experiment: Antifungal activity against Candida tropicalis clinical isolate assessed as growth inhibition zone at 50 ug after 24 hrs by Kirby-Bauer agar diffusion assay; type: functional; conditions: read-out: IZ; outline: as §3
[13] = test system: Candida parapsilosis; experiment: Antifungal activity against Candida parapsilosis ATCC 22019 after 48 hrs by NCCLS M27-A2 method; type: functional; conditions: Lodderomyces parapsilosis, ATCC 22019, 48 h; outline: as §2
[14] = test system: Candida parapsilosis; experiment: Antifungal activity against Candida parapsilosis ATCC 22019 assessed as growth inhibition zone at 50 ug after 24 hrs by Kirby-Bauer agar diffusion assay; type: functional; conditions: Lodderomyces parapsilosis, ATCC 22019, 24 h; read-out: IZ; outline: as §3
[15] = test system: Kluyveromyces marxianus; experiment: Antifungal activity against Candida kefyr ATCC 20409 assessed as growth inhibition zone at 50 ug after 24 hrs by Kirby-Bauer agar diffusion assay; type: functional; conditions: ATCC 20409, 24 h, read-out: IZ; outline: as §3
[16] = test system: Candida parapsilosis; experiment: Antifungal activity against Candida parapsilosis ATCC 22019 after 24 hrs by NCCLS M27-A2 method; type: functional; conditions: Lodderomyces parapsilosis, ATCC 22019, 24 h; outline: as §2
[17] = test system: Nakaseomyces glabratus; experiment: Antifungal activity against Candida glabrata ATCC 15126 assessed as growth inhibition zone at 50 ug after 24 hrs by Kirby-Bauer agar diffusion assay; type: functional; conditions: ATCC 15126, 24 h, read-out: IZ; outline: as §3
[18] = test system: Candida albicans; experiment: Antifungal activity against Candida albicans ATCC 2091 after 48 hrs by NCCLS M27-A2 method; type: functional; conditions: ATCC 2091, 48 h; outline: as §2
[19] = test system: Candida tropicalis; experiment: Antifungal activity against Candida tropicalis clinical isolate after 24 hrs by NCCLS M27-A2 method; type: functional; outline: as §2
[20] = test system: Candida albicans; experiment: Antifungal activity against Candida albicans ATCC 2091 after 24 hrs by NCCLS M27-A2 method; type: functional; conditions: ATCC 2091, 24 h; outline: as §2
[21] = test system: Candida albicans; experiment: Antifungal activity against Candida albicans ATCC 2091 assessed as growth inhibition zone at 50 ug after 24 hrs by Kirby-Bauer agar diffusion assay; type: functional; conditions: ATCC 2091, 24 h, read-out: IZ; outline: as §3
[22] = test system: Cyberlindnera jadinii; experiment: Antifungal activity against Candida utilis ATCC 29950 assessed as growth inhibition zone at 50 ug after 24 by Kirby-Bauer agar diffusion assay; type: functional; conditions: Williopsis jadinii, read-out: IZ; outline: as §3
[23] = test system: Clavispora lusitaniae; experiment: Antifungal activity against Candida lusitaniae ATCC 34449 after 48 hrs by NCCLS M27-A2 method; type: functional; conditions: ATCC 34449, 48 h; outline: as §2
[24] = test system: Pichia kudriavzevii; experiment: Antifungal activity against Candida krusei ATCC 14243 assessed as growth inhibition zone at 50 ug after 24hrs by Kirby-Bauer agar diffusion assay; type: functional; conditions: ATCC 14243, 24 h, read-out: IZ; outline: as §3
[25] = test system: Saccharomyces cerevisiae; experiment: Antifungal activity against Saccharomyces cerevisiae in YM agar by agar dilution method; type: functional; outline: as §1
[26] = test system: Clavispora lusitaniae; experiment: Antifungal activity against Candida lusitaniae ATCC 34449 after 24 hrs by NCCLS M27-A2 method; type: functional; conditions: ATCC 34449, 24 h; outline: as §2

Structure (SMILES): Clc1ccccc1C(c1ccccc1)(c1ccccc1)n1ccnc1 [CLOTRIMAZOLE]
MIC [1]: 2 µg/mL (≈ 5.8 µM)

MIC [2]: 16 µg/mL (≈ 62.1 µM)
MIC [3]: 10 µg/mL (≈ 38.8 µM)
MIC [4]: 35 µg/mL (≈ 136 µM)
MIC [5]: 10 µg/mL (≈ 38.8 µM)
MIC [7]: 10 µg/mL (≈ 38.8 µM)
MIC [8]: 15 µg/mL (≈ 58.2 µM)
MIC [9]: 10 µg/mL (≈ 38.8 µM)
MIC [11]: 30 µg/mL (≈ 116 µM)
MIC [13]: < 5 µg/mL
MIC [16]: < 5 µg/mL
MIC [18]: < 5 µg/mL
MIC [19]: 10 µg/mL (≈ 38.8 µM)
MIC [20]: < 5 µg/mL
MIC [23]: 15 µg/mL (≈ 58.2 µM)
MIC [25]: 32 µg/mL (≈ 124 µM)
MIC [26]: 10 µg/mL (≈ 38.8 µM)
Structure (SMILES): CO[C@H]1C(=O)N(SC)[C@H]1c1ccccc1Cl
Activity [6]: Active
zone of inhibition at 50 µg/disc [10]: 20 mm
zone of inhibition at 50 µg/disc [12]: 21 mm
zone of inhibition at 50 µg/disc [14]: 33 mm
zone of inhibition at 50 µg/disc [15]: 17 mm
zone of inhibition at 50 µg/disc [17]: 25 mm
zone of inhibition at 50 µg/disc [21]: 23 mm
zone of inhibition at 50 µg/disc [22]: 22 mm
zone of inhibition at 50 µg/disc [24]: 0 mm
